In one data set the target is Cannabinoid receptor 1 (Rattus norvegicus, UniProt P20272). The data set is described as follows: Displacement of [3H]CP-55940 from CB1 receptor in rat brain synaptosomes. The class given is subcellular. An outline of the steps:
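Test ligand at eight concentrations in DMSO. Incubation 1 h at 30 °C in TME buffer (25 mM Tris, 5 mM MgCl2, 1 mM EDTA) with 0.1% BSA. Nonspecific binding defined with 200 nM CP55,940. Bound ligand separated by rapid filtration and read by scintillation counting. Data from three independent experiments fitted by four-parameter logistic to give IC50, converted to Ki by Cheng–Prusoff.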

For the next data set, the target named is Cannabinoid receptor 2 (Mus musculus, UniProt P47936). The data set can be described thus: Displacement of [3H]CP-55940 from CB2 receptor in mouse spleen membranes. The class given is cell membranes, Membrane. The method in brief: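 Competitive displacement of [3H]CP55,940 (3.08 nM) from rat forebrain synaptosomal membranes (CB1) or frozen mouse spleen membranes (CB2), 40–50 µg protein. Test ligand at eight concentrations in DMSO. Incubation 1 h at 30 °C in TME buffer (25 mM Tris, 5 mM MgCl2, 1 mM EDTA) with 0.1% BSA. Nonspecific binding defined with 200 nM CP55,940. Bound ligand separated by rapid filtration and read by scintillation counting. Data from three independent experiments fitted by four-parameter logistic to give IC50, converted to Ki by Cheng–Prusoff.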
In general terms: Loss of bound radioactivity is the signal in a displacement assay; it reports binding, not function.

The nature of data set [1]: Selectivity of mouse CB2 receptor over rat CB1 receptor. The method in brief: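 Ratio of Ki values from [3H]CP55,940 displacement using rat brain synaptosomal membranes (CB1) and mouse spleen membranes (CB2). Both incubated 1 h at 30 °C in TME with 0.1% BSA. IC50 from three independent experiments converted to Ki by Cheng–Prusoff.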
For data set [2], the target named is Cannabinoid receptor 2 (Mus musculus) (UniProt P47936). The data set can be described thus: Agonist activity at CB2 receptor in mouse spleen membranes at 1 uM after 2 hrs by [35S]GTP-gamma-S binding assay. Conditions: Membrane. The data set is classed as functional, cell membranes. The method in brief:
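Mouse spleen lysed in a cell disruption bomb, centrifuged at 1000 g then 175000 g, and resuspended in TME with 0.1% BSA. Membranes (24–40 µg) incubated 2 h at 30 °C with test compound at 1 µM, 30 µM GDP and 0.05 nM [35S]GTPγS. Nonspecific binding defined with 10 µM unlabeled GTPγS. Bound label measured after GF/B filtration by scintillation counting. Reported with standard deviations.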

The target is the same in data set [3]. The data set can be described thus: Agonist activity at CB2 receptor in mouse spleen membranes assessed as inhibition of forskolin-stimulated cAMP production. The data set is classed as functional, cell membranes. Conditions: Membrane. For orientation: Cyclic AMP is a second messenger, typically raised through Gs and lowered through Gi signalling.
Data set [4] relates to Rattus norvegicus. The data set is described as follows: Antinociceptive activity in sc dosed Sprague-Dawley rat assessed as paw withdrawal latency to radiant heat after 20 mins. The data set is classed as functional. An outline of the steps:
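Male Sprague–Dawley rats, 200–300 g. Drug in DMSO, 50 µL, injected subcutaneously into the plantar hindpaw 20 min before testing. […] A50 (dose giving 50% MPE) taken from dose–response curves by Tallarida–Murray. n=6 per group, mean ± SEM.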

The subject of data set [5] is Rattus norvegicus. The data set can be described thus: Neurotoxicity in Sprague-Dawley rat assessed as ambulation on rotarod apparatus at 3.3 mg/kg, ip after 15 mins. The class given is toxicity, organism-based. Further details: dose 3.3 mg/kg, route intraperitoneal. Conditions: in vivo, 0.25 h. An outline of the steps:
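Rats trained to stay 180 s on a rotarod at 10 rpm. Drug given i.p. at 3.3 mg/kg. Time to fall recorded 15 min after dosing, with a 180 s cutoff; comparison is to vehicle baseline.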
In general terms: Falling from the rotarod earlier than controls is read as motor impairment.

The source made the active and inactive calls.

Cannabinoid receptor 2 (Mus musculus), sequence (P47936 whole entry): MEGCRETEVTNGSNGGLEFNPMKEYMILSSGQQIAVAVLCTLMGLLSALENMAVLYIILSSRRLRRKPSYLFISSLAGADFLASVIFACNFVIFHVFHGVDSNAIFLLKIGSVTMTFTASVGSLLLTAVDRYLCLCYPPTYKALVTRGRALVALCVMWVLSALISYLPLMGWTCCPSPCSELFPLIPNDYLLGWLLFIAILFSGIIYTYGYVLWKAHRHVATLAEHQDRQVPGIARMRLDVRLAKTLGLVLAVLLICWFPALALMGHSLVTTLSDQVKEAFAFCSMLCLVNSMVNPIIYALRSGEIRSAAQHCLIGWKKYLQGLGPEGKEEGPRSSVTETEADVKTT
Cannabinoid receptor 2, sequence (P47936 whole entry): as above
Cannabinoid receptor 1, sequence (P20272 whole entry): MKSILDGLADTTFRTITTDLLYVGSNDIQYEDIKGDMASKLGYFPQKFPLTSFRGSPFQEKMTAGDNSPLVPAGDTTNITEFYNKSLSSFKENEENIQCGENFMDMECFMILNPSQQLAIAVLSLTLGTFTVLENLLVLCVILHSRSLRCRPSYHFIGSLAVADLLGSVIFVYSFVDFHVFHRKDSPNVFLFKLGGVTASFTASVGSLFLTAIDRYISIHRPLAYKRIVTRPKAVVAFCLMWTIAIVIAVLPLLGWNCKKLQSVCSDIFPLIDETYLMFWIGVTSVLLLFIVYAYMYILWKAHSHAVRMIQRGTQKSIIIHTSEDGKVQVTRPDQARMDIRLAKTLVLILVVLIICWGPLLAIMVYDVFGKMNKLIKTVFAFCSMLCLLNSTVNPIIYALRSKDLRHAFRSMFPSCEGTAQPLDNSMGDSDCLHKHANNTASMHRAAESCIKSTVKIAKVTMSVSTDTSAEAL

For `CCCCCCC(C)(C)c1cc(O)c2c(c1)OC(C)(C)c1ccc(C)cc1-2`, the values for the Ki at Cannabinoid receptor 1 and at Cannabinoid receptor 2 were 0.95 nM and 1.1 nM, respectively. Moreover, in data set [1], the Ratio Ki turned out to be 0.86.
Regarding `Cc1c(C(=O)c2cccc3ccccc23)c2cccc3c2n1[C@H](CN1CCOCC1)CO3`, in data set [2], the Activity is 56%.
Consider `CCCCCCC(C)(C)c1cc(O)c2c(c1)oc(=O)c1ccc(C)cc12`, for which the Ki at Cannabinoid receptor 1 was found to be 39 nM; at Cannabinoid receptor 2, 3.1 nM.
On to `CCCCCCC(C)(C)c1cc(O)c2c(c1)oc(=O)c1ccc(O)cc12`, for which the Ki was found to be 400 nM on Cannabinoid receptor 1 and 0.82 nM on Cannabinoid receptor 2. Further, the Ratio Ki in data set [1] was found to be 490. Also, the Activity in data set [2] is 55%; in the data set on Rattus norvegicus [5], “Non-toxic”. Further, the result in data set [3] was Active. Also, the A50 with Rattus norvegicus [4] was determined as 4.5 mg/kg.
Turning to `CCCCCCC(C)(C)c1cc(O)c2c(c1)oc(=O)c1ccc(OC)cc12`, the Ki on Cannabinoid receptor 1 was 360 nM; at Cannabinoid receptor 2, 6.7 nM. Also, the Ratio Ki in data set [1] was found to be 54. In data set [2], this compound showed an Activity of 50%. In data set [3], the outcome was Active. In addition, the A50 with Rattus norvegicus [4] amounted to 1.6 mg/kg.
Regarding `CCCCCCC(C)(C)c1cc(O)c2c(c1)OC(C)(C)c1ccc(OC)cc1-2`, the Ki was 5.4 nM at Cannabinoid receptor 1 and 5.9 nM at Cannabinoid receptor 2. Further, the Ratio Ki in data set [1] stood at 0.92. In data set [2], this compound yielded an Activity of 42%.
For the compound `CCCCCCC(C)(C)c1cc(O)c2c(c1)OC(C)(C)c1ccc(O)cc1-2`, on Cannabinoid receptor 2, the affinity corresponds to a Ki of 4.8 nM. The Ratio Ki in data set [1] was found to be 0.54.

In general, Ki refers to the equilibrium dissociation constant of an inhibitor or competing ligand from its target.

(Values after ChEMBL document CHEMBL1138340, “Cannabilactones: a novel class of CB2 selective agonists with peripheral analgesic activity” (J Med Chem, 2007).)
